Diaphorase act: compounds boosting diaphorase resazurin reduction – biochemical, uHTS, resorufin fluorescence, counter-screen for diaphorase-coupled primary assays, primary screen; Diaphorase/resazurin coupled assay, 16 min; stronger effect = higher value; 1 = vehicle wells, 0 = NADH-free wells; activation factor at 20 µM; 190,000 compounds, 0.005% hits; AID 1229, 2008;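 active means diaphorase activity raised at least twofold by the compound at 20 µM; inactive means activation factor below 2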
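Test system: Clostridium kluyveri diaphorase, purified enzyme. Buffer or medium: 50 mM HEPES pH 7.4 buffer plus MgCl2 and Tween 20. Also added: 0.114 mM NADH and 0.1 mM resazurin, final amounts. Dosing: compound 20 µM once, DMSO 1%. Schedule: 16 min enzyme reaction, ambient temperature. Detection: fluorescence of resorufin, 544 nm excitation, 590 nm emission.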
Diaph inh CS: diaphorase inhibitors and chemical oxidizers, primary screen, counter-screen for diaphorase-coupled primary assays, biochemical, uHTS, resorufin fluorescence | diaphorase resazurin-to-resorufin fluorescence, NADH, 16 min; bacterial (C. kluyveri) enzyme, not human | inhibition, % at 20 µM | 190,000 compounds, 0.69% hits | AID 1217, 2008;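 active means primary screen inhibition at 20 µM above a set limit, cut at about 50% in these data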;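 further: plate controls were DMSO with full reaction for no effect and wells lacking NADH for full effect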
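Benchmarks: positive control wells lacking NADH, neutral wells with DMSO only. System: bacterial diaphorase enzyme (C. kluyveri). Input: 0.14 U/mL diaphorase, enzyme working solution. Detection: resorufin fluorescence, excitation 544 nm, emission 590 nm. Times: 16-min room-temperature incubation before reading.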
PMI act hi M6P: human PMI activators, high substrate, primary screen, biochemical, fluorescence intensity, near-saturating mannose 6-phosphate; coupled PMI enzyme assay, resazurin fluorescence, 20 min; stronger effect = higher value; 1 = untreated enzyme, 0 = substrate-free blank; activation factor at 20 µM; 190,000 compounds, 0.34% hits; AID 1216, 2008;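 active means activation factor of 2 or more at 20 µM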
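Material: human phosphomannose isomerase with PGI, G6PDH, diaphorase coupling enzymes / Reagent: Man-6-P substrate 1.0 mM / Dosing: single compound dose of 20 µM, 1% DMSO final / Incubation: enzyme reaction with compound 20 min at room temperature / Signal: resorufin fluorescence (Ex 544/Em 590 nm) from resazurin via diaphorase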
PMI activator: activators of human PMI, primary screen, biochemical, fluorescence intensity, near-Km mannose 6-phosphate; AID 1214, 2008; 190,000 compounds, 0.005% hits; Mannose-6-phosphate isomerase (Homo sapiens), P34949; purified human PMI, coupled resazurin fluorescence, 20 min; stronger effect = higher value; 1 = vehicle control, 0 substrate-free wells; activation factor at 20 µM;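 active means activation factor of 2 or more at 20 µM, relative to plate controls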
FLuc stim CS: FLuc activators, initial screening, artefact control for FLuc-dependent activation tests, biochemical, ATPlite luminescence; Luciferin 4-monooxygenase (Photinus pyralis), P08659; ATPlite luciferase biochemical, 10 min; 0 = ATP-free wells, 1 = DMSO control; activation factor at 10 µM; 200,000 tested, under 10 active; AID 1027, 2008;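 active means luciferase activation factor, scaled between plate controls, of at least 2 with compound at 10 µM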
Target sequence (P08659 whole entry, looked up): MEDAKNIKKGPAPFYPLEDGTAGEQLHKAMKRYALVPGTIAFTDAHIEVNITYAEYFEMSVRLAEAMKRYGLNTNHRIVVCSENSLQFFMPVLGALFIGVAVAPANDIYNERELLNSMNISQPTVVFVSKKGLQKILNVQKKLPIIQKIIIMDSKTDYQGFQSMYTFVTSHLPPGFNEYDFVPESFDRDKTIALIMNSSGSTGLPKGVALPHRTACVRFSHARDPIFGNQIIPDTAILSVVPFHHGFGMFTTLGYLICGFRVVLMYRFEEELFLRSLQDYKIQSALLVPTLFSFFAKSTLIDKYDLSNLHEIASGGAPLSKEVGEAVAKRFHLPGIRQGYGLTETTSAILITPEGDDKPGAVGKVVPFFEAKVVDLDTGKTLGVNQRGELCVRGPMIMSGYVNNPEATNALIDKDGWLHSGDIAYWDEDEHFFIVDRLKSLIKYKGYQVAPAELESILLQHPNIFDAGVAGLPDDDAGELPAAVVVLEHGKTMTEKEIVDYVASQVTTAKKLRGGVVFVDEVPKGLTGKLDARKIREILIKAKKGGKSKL
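System: luciferase plus luciferin reagent, cell-free; medium: PBS as buffer for the ATP substrate; dosing: test compounds dosed from 2 mM stocks in 100% DMSO; timing: 10 min post-reagent at room temperature; measured by: luminescence measurement of luciferase light output; evaluation: luciferase activation, seen as luminescence increase over controls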
FLuc inhib CS: firefly luciferase enzyme inhibitors, primary screen, artefact control for luciferase-based inhibitor screens, biochemical, luminescence, ATPLite. AID 1006, 2008. Luciferin 4-monooxygenase (Photinus pyralis), P08659. inhibition, % at 10 µM. 10 min. 200,000 compounds, 1.5% hits;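 active means inhibition above about 50% when tested at 10 µM, limit read from the data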
Active calls of the source: *. An excerpt weighted towards active compounds, which were near 2.5% of everything screened.

SMILES | Diaphorase act | Diaph inh CS | PMI act hi M6P | PMI activator | FLuc stim CS | FLuc inhib CS
CCOC(=O)C1=C(C)NC(SC)=NC1c1ccc(OC)cc1 (configuration not stated) | 0.9 | 9.4 | 2.3* | 1.5 | 1 | -2.9
C=CCc1cccc2cc(C(=O)Nc3ccc(S(=O)(=O)Nc4nnc(CC)s4)cc3)c(=O)oc12 | 0.5 | 51.5* | 1.1 | 1 | 1 | 2.6
Fc1ccc(-c2c[nH]c(=S)n2Cc2ccccc2)cc1 | 1 | 3.9 | 1 | 1 | 0.9 | 5.3
COc1ccc2[nH]c3nc(SC(C)C)nnc3c2c1 | 1.1 | -6.7 | 1 | 1 | 0.4 | 63.1*
CC(C(=O)Nc1sc2c(c1C(=O)NCC1CCCO1)CCC2)N1C(=O)c2ccccc2C1=O (configuration not stated) | 0.8 | 22.2 | 0.8 | 0.7 | 1 | 0.3
Cc1cc(=O)n2ccsc2n1 | 0.9 | 9.5 | 1 | 0.9 | 1.1 | -7.9
COc1ccc(N/C=C/c2nc(SC)nnc2C)cc1 | 0.6 | 40.0 | 0.7 | 0.8 | 1 | -0.7
CCOC(=O)Cc1csc(NC(=O)c2ccc(S(=O)(=O)N3CCOCC3)cc2)n1 | 1 | -3.6 | 1 | 1.1 | 1 | 0.7
C=CCOc1c(Br)cc(/C=N/Nc2ccc(C(=O)O)cc2)cc1OCC | 0.8 | 15.1 | 1 | 1 | 1 | -2.0
O=S(=O)(c1cccc(-c2cn3cc(Cl)ccc3n2)c1)N1CCOCC1 | 0.8 | 20.5 | 0.9 | 0.9 | 1 | -0.9
CCOC(=O)c1cc2c(=O)n3ccccc3nc2n(CCCOC)c1=NC(=O)c1cccnc1 | 1 | 3.8 | 2* | 1.7 | 1 | -1.2
CN1C(=O)/C(=C/c2ccccc2OCc2ccc(C(=O)O)cc2)NC1=S | 0.4 | 58.0* | 0.9 | 0.9 | 1 | -0.9
Oc1[nH]c2ccccc2c1C=Nc1ccc2c(c1)OCCO2 | 0.6 | 41.7 | 0.8 | 0.9 | 0.2 | 76.5*
O=c1[nH]c(N/N=C\c2ccc(F)cc2)nc2ccccc12 | 1 | 3.0 | 1 | 1 | 0.4 | 64.2*
O=C(/C=C\c1ccccc1)Nc1nccs1 | 1 | -2.4 | 1.1 | 1.1 | 0.5 | 53.0*
O=C(/C=C\Nc1cccc(F)c1)c1ccc2c(c1)OCO2 | 0.9 | 12.6 | 1 | 1 | 0.1 | 89.5*
c1cn2c(NC3CCCC3)c(-c3ccc(N4CCOCC4)cc3)nc2cn1 | 0.9 | 13.4 | 0.9 | 1 | 0.2 | 81.1*
O=C(O)CN(c1ccccc1)S(=O)(=O)c1cc(C(F)(F)F)cc(C(F)(F)F)c1 | 0.9 | 7.8 | 1.1 | 1.2 | 1 | -4.7
CC(=O)c1c(NC(=O)c2ccccc2)[nH]c(-c2ccccc2)nc1=S | 0.3 | 67.3* | 1.1 | 1.1 | 1.1 | -8.4
Cc1ccccc1OCc1nc2ccccc2c(=O)n1N | 0.8 | 17.2 | 0.9 | 0.9 | 0.9 | 8.9
O=S(=O)(NCc1cn2ccsc2n1)c1ccc(Oc2ccccc2)cc1 | 0.9 | 11.3 | 1 | 1 | 1.1 | -7.7
CC(OC(=O)Cc1n[nH]c(=O)c2ccccc12)C(=O)Nc1cccc([N+](=O)[O-])c1 (configuration not stated) | 0.9 | 7.4 | 0.9 | 1.1 | 1.1 | -5.5
Cc1ccnc(NC(=O)c2ccccc2[N+](=O)[O-])c1 | 0.9 | 5.5 | 1 | 1 | 0.8 | 17.1
